H69AR growth 86K – blocks growth of human H69AR lung tumor cells; H69AR lung tumor viability, ATP luminescence, 72 h; active compounds read low; viability, % at 10 µM; hit rate 6% among 85,000;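 active = viability at or below 40%; inactive = viability above 40%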;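 also: multidrug resistant small cell line overexpressing MRP-1 efflux transporter; 100% = mean luminescence of untreated control wells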
Fibroblast inh – blocks proliferation of human lung fibroblasts; LL 47 human lung fibroblast viability, ATP luminescence; active compounds read low; viability, % at 10 µM; hit rate 1.1% among 85,000; AID 719;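 active = viability at or below 50% in the single dose screen; inactive = viability above 50%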;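 also: compound exposure lasted 72 h before the ATP readout; 100% = median luminescence of untreated cell-only wells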
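Test system: LL 47 human lung fibroblasts; Quantity: 1,150 cells/well; Buffer or medium: IMEM plus 15% FBS; Dosing: tenfold compound dosing solution, DMSO at 0.1%; Timing: overnight cell rest, 72 h compound treatment at 37 °C; Detection: ATP-based CellTiter-Glo luminescent readout; Read-out basis: viability percentage against median untreated-cell control; Controls: cell-only wells, no compound.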
HUVEC prolif 384 – blocks proliferation of human endothelial cells; HUVEC proliferation, CellTiter-Glo luminescence, 72 h; active compounds read low; viability, % at 10 µM (by protocol); hit rate 1.1% among 86,000;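 active = viability at or below 30%; inactive = viability above 30%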;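 also: 100% = median luminescence of DMSO-only cell control wells on each plate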
PTEN del growth – PTEN-deleted cell growth suppression; HCT116 PTEN-null viability, CellTiter-Glo, 60 h; active compounds read low; viability, % at 10 µM; hit rate 1.2% among 140,000; AID 827;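 active = viability at or below a set limit, 4 SD under the median of all tested compounds, cut at about 3.7% in these data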;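 also: PTEN knockout HCT116 line with beta catenin targeted HCT116 as companion control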
HCT116 bCat-KO – beta-catenin-lacking colon tumor cell growth suppression; HCT116 beta-catenin knockout viability, CellTiter-Glo, 60 h; active compounds read low; hit rate 1.5% among 140,000; viability, % at 10 µM;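 active = viability at or under a set limit, the compound median less 4 SD, cut at about 6% in these data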;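 also: 0% = Hyamine 1622 control at 20 µM and 100% = untreated cell control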
* hit, by the source's call. Shown is part of a subset that was picked to be rich in hits.

`CCn1c(=N)c(C(=O)NC)cc2c(=O)n3cccc(C)c3nc21` gave H69AR growth 86K 75, Fibroblast inh 93 and HUVEC prolif 384 92.
`O=C(CCN1C(=O)c2ccccc2C1=O)Oc1ccc2ccccc2c1` gave H69AR growth 86K 93, Fibroblast inh 102, HUVEC prolif 384 93, PTEN del growth 97 and HCT116 bCat-KO 89.
`O=C(CSc1nnnn1-c1ccc2c(c1)OCO2)NCc1ccccc1` gave H69AR growth 86K 19*, Fibroblast inh 82, HUVEC prolif 384 56, PTEN del growth 34 and HCT116 bCat-KO 35.
Cc1cc(NC(=O)c2ccc(C)s2)n(-c2nc3ccccc3[nH]2)n1 was read as PTEN del growth 37 and HCT116 bCat-KO 53.
N#C/C(=C\c1cn(-c2ccccc2)nc1-c1cccnc1)c1nnc2n1CCCCC2 was read as H69AR growth 86K 78, Fibroblast inh 105, HUVEC prolif 384 97, PTEN del growth 98 and HCT116 bCat-KO 94.
`CCOc1ccc(-c2[nH]ncc2Oc2cccc(OC)c2)c(O)c1` gave H69AR growth 86K 18*, Fibroblast inh 93, HUVEC prolif 384 69, PTEN del growth 90 and HCT116 bCat-KO 87.
CC(=O)NC(Cc1c[nH]c2ccccc12)C(=O)OCC(=O)Nc1cc(C)on1 (stereo not drawn) was read as H69AR growth 86K 82, Fibroblast inh 95, HUVEC prolif 384 102, PTEN del growth 81 and HCT116 bCat-KO 82.
CCc1ccc(-c2nc(CN3CCC(C(=O)NCCc4ccc(OC)c(OC)c4)CC3)c(C)o2)cc1 was read as H69AR growth 86K 69, Fibroblast inh 90, HUVEC prolif 384 55, PTEN del growth 15 and HCT116 bCat-KO 2.0*.
For Cc1cc(-c2ccccc2)nc(N(C)NC(=O)c2ccc(Cl)cc2)c1S(C)(=O)=O the results were H69AR growth 86K 93, Fibroblast inh 106, HUVEC prolif 384 96, PTEN del growth 75 and HCT116 bCat-KO 69.
Screening CSc1cccc(NC(=O)CSc2nc3ccccc3o2)c1 returned H69AR growth 86K 81, Fibroblast inh 102, HUVEC prolif 384 81, PTEN del growth 102 and HCT116 bCat-KO 95.
`CCOC(=O)c1c(NC(=O)COC(=O)c2c(C)noc2C)sc2c1CCC2` gave H69AR growth 86K 87, Fibroblast inh 79, HUVEC prolif 384 62, PTEN del growth 62 and HCT116 bCat-KO 65.
`Cc1c(C#N)c2ccccc2n1CC(=O)N1CCCc2ccccc21` gave H69AR growth 86K 32*, Fibroblast inh 93, HUVEC prolif 384 92, PTEN del growth 80 and HCT116 bCat-KO 88.
Screening N#C/C(=C\c1ccc([N+](=O)[O-])o1)c1nc2ccccc2[nH]1 returned PTEN del growth 0.6* and HCT116 bCat-KO 0.7*.
For COc1ccccc1/C=C/C(=O)c1ccc(NC(C)=O)cc1 the results were PTEN del growth 17 and HCT116 bCat-KO 15.
Screening O=C(CS(=O)(=O)c1ccccc1)Nc1ccc(Br)cn1 returned PTEN del growth 102 and HCT116 bCat-KO 91.
FC(F)(F)c1nnc(-c2ccccc2)nc1Sc1ccccc1 was read as PTEN del growth 1.3* and HCT116 bCat-KO 1.6*.
For Cc1ccccc1Cn1c(=O)c2c(nc3n2CCN3Cc2ccco2)n(C)c1=O the results were H69AR growth 86K 64, Fibroblast inh 100 and HUVEC prolif 384 107.
`CN(c1ccc(C(=O)N2CCN(Cc3ccc4c(c3)OCO4)CC2)cc1)S(=O)(=O)c1ccccc1` gave H69AR growth 86K 96, Fibroblast inh 94, HUVEC prolif 384 86, PTEN del growth 30 and HCT116 bCat-KO 33.
For CCOc1ccc(N2C(=O)/C(=C/c3cc(OC)c(OC)c(OC)c3)N(CC(=O)OC)C2=S)cc1 the results were H69AR growth 86K 25*, Fibroblast inh 95, HUVEC prolif 384 62, PTEN del growth 14 and HCT116 bCat-KO 15.
COc1ccc(OC)c(NC(=O)C2CCCN(S(=O)(=O)c3c(C)noc3C)C2)c1 (stereo not drawn) was read as H69AR growth 86K 79, Fibroblast inh 102, HUVEC prolif 384 94, PTEN del growth 88 and HCT116 bCat-KO 95.
Cc1sc(NC(=O)CSc2nnc(COc3ccc(Cl)cc3)n2C)c(C#N)c1C was read as H69AR growth 86K 31*, Fibroblast inh 87, HUVEC prolif 384 60, PTEN del growth 85 and HCT116 bCat-KO 77.
`COc1cccc(-n2nnnc2S(C)(=O)=O)c1` gave H69AR growth 86K 1.1*, Fibroblast inh 47*, HUVEC prolif 384 45, PTEN del growth 1.3* and HCT116 bCat-KO 12.
Screening NC1=NC(=O)/C(=C/c2ccccc2OS(=O)(=O)c2ccc3ccccc3c2)S1 returned PTEN del growth 102 and HCT116 bCat-KO 96.
For O=[N+]([O-])c1cccc(/C=C/c2nc(C=Nc3ccc4ccccc4c3)c(O)o2)c1 the results were PTEN del growth 2.7* and HCT116 bCat-KO 18.
`C#CCSc1nsc(SCC#C)c1C#N` gave PTEN del growth 5 and HCT116 bCat-KO 2.7*.
`CN1CCN(c2nc(-c3ccccc3)c3cc(Cl)ccc3n2)CC1` gave H69AR growth 86K 39*, Fibroblast inh 72, HUVEC prolif 384 49, PTEN del growth 44 and HCT116 bCat-KO 56.
Cc1c(Br)c([N+](=O)[O-])nn1C(C)C(=O)N1CCCc2ccccc21 (stereo not drawn) was read as PTEN del growth 81 and HCT116 bCat-KO 87.
Screening O=C(CCNc1cccc(Cl)c1)c1ccco1 returned H69AR growth 86K 2.2*, Fibroblast inh 97, HUVEC prolif 384 92, PTEN del growth 38 and HCT116 bCat-KO 50.
CCOC(=O)/C(=C\c1cn(C)c2ccccc12)[N+](=O)[O-] was read as PTEN del growth 95 and HCT116 bCat-KO 100.
Cc1ccc(C2Oc3ccccc3C3=C2C(c2cccs2)n2ncnc2N3)cc1 (stereo not drawn) was read as H69AR growth 86K 18*, Fibroblast inh 44*, HUVEC prolif 384 66, PTEN del growth 23 and HCT116 bCat-KO 26.
For CN(C)c1ccc(-c2nnn(CC(=O)N3c4ccccc4CCc4ccccc43)n2)cc1 the results were H69AR growth 86K 39*, Fibroblast inh 99, HUVEC prolif 384 94, PTEN del growth 87 and HCT116 bCat-KO 79.
`CCOC(=O)c1cnc(SCC(=O)Nc2cc(C(F)(F)F)ccc2N2CCOCC2)nc1N` gave H69AR growth 86K 36*, Fibroblast inh 65, HUVEC prolif 384 47, PTEN del growth 76 and HCT116 bCat-KO 76.
Screening CCCCNC(=O)c1ccc2c(c1)ncn2C1CCCCC1 returned PTEN del growth 109 and HCT116 bCat-KO 114.
`COc1ccccc1N1CCN(C(c2cc3ccc(C)cc3[nH]c2=O)c2nnnn2C2CCCC2)CC1` (stereo not drawn) gave H69AR growth 86K 95, Fibroblast inh 96, HUVEC prolif 384 89, PTEN del growth 8 and HCT116 bCat-KO 3.0*.
CC(C)(C)N1CC(c2nc3ccccc3n2Cc2ccccc2)CC1=O (stereo not drawn) was read as H69AR growth 86K 38*, Fibroblast inh 83, HUVEC prolif 384 96, PTEN del growth 86 and HCT116 bCat-KO 88.
